From ChEMBL document CHEMBL1153723, “Cytotoxic effects of cardiac glycosides in colon cancer cells, alone and in combination with standard chemotherapeutic drugs” (J Nat Prod, 2009) come the findings set out here.

Test [1] has as its system HT-29. Briefly: Cytotoxicity against human HT-29 cells assessed as survival index at 10 uM after 72 hrs by FMCA method. The note with it: HT-29, 72 h, read-out: Survival. The format is functional. In outline: (§1)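 Library screen by FMCA at a final 10 µM (10 mM DMSO stocks diluted in PBS); 5000 cells/well, 72 h at 37 °C, then fluorescein diacetate for 50 min with fluorescence at 485/520 nm. Survival index is well fluorescence as % of control wells after blank subtraction. QC required signal/blank >10 and CV <30% in control and blank wells.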

The nature of test [2]: Cytotoxicity against human CC20 cells after 72 hrs by FMCA method relative to digoxin. The format is functional.
Test [3] deals with HT-29. Nature of the test: Cytotoxicity against human HT-29 cells after 72 hrs by FMCA method. The format is functional, cell-based. The note with it: HT-29, 72 h. In outline: (§2)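 FMCA: cells seeded at 5000/well onto compound plates at nine concentrations (1:2 serial dilutions in PBS from DMSO solutions), in duplicate, for 72 h at 37 °C. Then washed, given fluorescein diacetate for 50 min at 37 °C, and fluorescence read at 485/520 nm. HT29 and CC20 were grown in DMEM, HCT116 in McCoy's 5A. IC50 from nonlinear regression of log concentration–effect curves; three independent experiments, mean ± SEM.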

A short description of test [4]: Cytotoxicity against human CC20 cells assessed as survival index at 10 uM after 72 hrs by FMCA method. The format is functional. Particulars: CC20, 72 h, read-out: Survival. The method in brief:
as §1

A short description of test [5]: Cytotoxicity against human CC20 cells after 72 hrs by FMCA method. The format is functional, cell-based. Particulars: CC20, 72 h. The method in brief:
as §2

Test [6] concerns HCT-116. Nature of the test: Cytotoxicity against human HCT116 cells after 72 hrs by FMCA method relative to digoxin. The format is functional.
Test [7] relates to HT-29. Briefly: Cytotoxicity against human HT-29 cells after 72 hrs by FMCA method relative to digoxin. The format is functional.
The test system of test [8] is HCT-116. Nature of the test: Cytotoxicity against human HCT116 cells after 72 hrs by FMCA method. Particulars: HCT-116, 72 h. The format is functional, cell-based. In outline: as §2
For test [9], the system named is HCT-116. Briefly: Cytotoxicity against human HCT116 cells assessed as survival index at 10 uM after 72 hrs by FMCA method. The format is functional. Particulars: HCT-116, 72 h, read-out: Survival. In outline:
as §1

A short description of test [10]: Cytotoxicity against human colon cancer cells after 72 hrs by FMCA method. The format is functional, cell-based. The note with it: Primary cultures of tumor cells from patients.
A short description of test [11]: Inhibition of Na+/K+ ATPase relative to digoxin.
The next test relates to MCF7. Nature of the test: Inhibition of TNF-alpha-stimulated NF-kappaB translocation from cytoplasm to nucleus in human MCF7 cells at 0.4 to 10 uM. The format is functional, cell-based. The method in brief: (§3)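 NF-κB activation high-content kit run per manufacturer: TNF-α-stimulated cells treated at 0.4, 2 and 10 µM (or 0.2, 1 and 5 µM). Cytoplasm-to-nucleus translocation of NF-κB quantified by automated imaging (ArrayScan). TNF-α and bortezomib served as controls.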

A further test concerns HeLa. Briefly: Inhibition of TNF-alpha-stimulated NF-kappaB translocation from cytoplasm to nucleus in human HeLa cells at 0.4 to 10 uM. The format is functional, cell-based. The method in brief:
as §3

Test [12] concerns HT-29. Nature of the test: Inhibition of TNF-alpha-stimulated NF-kappaB translocation from cytoplasm to nucleus in human HT-29 cells at 0.4 to 10 uM. The format is functional, cell-based. In outline:
as §3

Calls of active or inactive are those of the source. The rule behind the calls is not given here. Some results are limits rather than exact numbers.

The IC50 is the concentration needed to halve the response being measured. A lower IC50 goes with greater potency in that assay. Consider `C[C@@H]1O[C@@H](O[C@H]2CC[C@]3(C=O)[C@H]4CC[C@]5(C)[C@@H](C6=CC(=O)OC6)CC[C@]5(O)[C@@H]4CC[C@]3(O)C2)[C@H](O)[C@H](O)[C@H]1O` [CONVALLATOXIN], for which the viability at 10 µM in the test with HT-29 [1] was 20%; in test [4], 1%; in the test with HCT-116 [9] it was 3%. The Activity was 0.03 in [2], 0.04 in the test with HCT-116 [6] and 0.39 with HT-29 [7]. Moreover, the half-maximal inhibitory concentration (IC50) in the test with HT-29 [3] is 550 nM; in test [5], below 40 nM; with HCT-116 [8], below 40 nM.

Take `CO[C@H]1C[C@H](O[C@H]2CC[C@]3(C=O)[C@H]4CC[C@]5(C)[C@@H](C6=CC(=O)OC6)CC[C@]5(O)[C@@H]4CC[C@]3(O)C2)O[C@H](C)[C@H]1O` [CYMARIN]: the viability at 10 µM in the test on HT-29 [1] turned out to be 26%; in test [4], 2%; with HCT-116 [9] it was 4%.

With `C[C@@H]1CC[C@@]2(OC1)O[C@H]1[C@@H](O)[C@H]3[C@@H]4CC[C@H]5C[C@@H](O[C@@H]6O[C@H](CO)[C@H](O[C@@H]7O[C@H](CO)C(O)[C@H](O[C@@H]8OC[C@@H](O)[C@H](O)[C@H]8O)[C@H]7O[C@@H]7O[C@H](CO)[C@H](O)[C@H](O[C@@H]8O[C@H](CO)[C@@H](O)[C@H](O)[C@H]8O)[C@H]7O)[C@H](O)[C@H]6O)[C@H](O)C[C@]5(C)[C@H]4CC[C@]3(C)[C@H]1[C@@H]2C` (stereo partly drawn) [DIGITONIN], the viability at 10 µM is 74% in the test with HT-29 [1], 88% in test [4] and 62% in the test with HCT-116 [9]. The results for the IC50 (with HT-29 [3]; in [5]; with HCT-116 [8]) were 5600 nM, 9600 nM and 8700 nM, respectively.

`C[C@H]1O[C@@H](O[C@H]2[C@@H](O)C[C@H](O[C@H]3[C@@H](O)C[C@H](O[C@H]4CC[C@@]5(C)[C@H](CC[C@@H]6[C@@H]5CC[C@]5(C)[C@@H](C7=CC(=O)OC7)CC[C@]65O)C4)O[C@@H]3C)O[C@@H]2C)C[C@H](O)[C@@H]1O` [DIGITOXIN]: the results for the viability at 10 µM (in the test with HT-29 [1]; in test [4]; in the test on HCT-116 [9]) were 28%, 2% and 4%, respectively. For the same molecule, the Activity in test [2] is 1.71; in [11] it was 0.3; in the test with HCT-116 [6] it was 2.74; with HT-29 [7], 2.91. Further, the IC50 in test [10] is 100 nM; in the test with HT-29 [3], 4070 nM; in test [5] it was 410 nM; in the test on HCT-116 [8] it was 740 nM. Also, the inhibition result in the test with MCF7, in the test with HeLa and with HT-29 [12] was “inactive” throughout.

On to `C[C@H]1O[C@@H](O[C@H]2[C@@H](O)C[C@H](O[C@H]3[C@@H](O)C[C@H](O[C@H]4CC[C@@]5(C)[C@H](CC[C@@H]6[C@@H]5C[C@@H](O)[C@]5(C)[C@@H](C7=CC(=O)OC7)CC[C@]65O)C4)O[C@@H]3C)O[C@@H]2C)C[C@H](O)[C@@H]1O` [DIGOXIN], for which the viability at 10 µM in the test on HT-29 [1] was found to be 24%; in test [4], 1%; in the test with HCT-116 [9], 4%. The Activity (in test [2]; in test [11]; with HCT-116 [6]; in the test with HT-29 [7]) was 1 each time. For the same molecule, the IC50 came out at 100 nM in test [10], 1400 nM with HT-29 [3], 240 nM in [5] and 270 nM in the test on HCT-116 [8]. The inhibition result with MCF7, with HeLa and in the test with HT-29 [12] was “inactive” each time.

Turning to `CC(=O)O[C@H]1CC[C@@]2(C)[C@H](CC[C@@H]3[C@@H]2CC[C@]2(C)[C@@H](C4=CC(=O)OC4)[C@@H](OC(C)=O)C[C@]32O)C1` [GITOXIGENIN DIACETATE], the results for the viability at 10 µM (in the test with HT-29 [1]; in [4]; with HCT-116 [9]) were 40%, 2% and 17%, respectively.

On to `C[C@]12CC[C@H](O)C[C@H]1CC[C@@H]1[C@@H]2CC[C@]2(C)[C@@H](C3=CC(=O)OC3)[C@@H](O)C[C@]12O` [GITOXIGENIN], for which the figures for the viability at 10 µM (in the test with HT-29 [1]; in test [4]; in the test on HCT-116 [9]) were 81%, 54% and 63%, respectively.

In the case of `CC(=O)O[C@H]1C[C@H](O[C@H]2[C@@H](O)C[C@H](O[C@H]3[C@@H](O)C[C@H](O[C@H]4CC[C@@]5(C)[C@H](CC[C@@H]6[C@@H]5C[C@@H](O)[C@]5(C)[C@@H](C7=CC(=O)OC7)CC[C@]65O)C4)O[C@@H]3C)O[C@@H]2C)O[C@H](C)[C@H]1O[C@@H]1O[C@H](CO)[C@@H](O)[C@H](O)[C@H]1O` [LANATOSIDE C], the viability at 10 µM amounted to 40% in the test with HT-29 [1], 2% in test [4] and 5% in the test with HCT-116 [9].

As for `CO[C@H]1[C@H](O)[C@H](O[C@H]2CC[C@@]3(C)[C@H](CC[C@@H]4[C@@H]3CC[C@]3(C)[C@@H](C5=CC(=O)OC5)CC[C@]43O)C2)O[C@@H](C)[C@@H]1O` [NERIIFOLIN], the viability at 10 µM came out at 19% in the test on HT-29 [1], 2% in test [4] and 3% in the test on HCT-116 [9].

As to `CO[C@H]1C[C@H](O[C@H]2CC[C@@]3(C)[C@H](CC[C@@H]4[C@@H]3CC[C@]3(C)[C@@H](C5=CC(=O)OC5)[C@@H](OC(C)=O)C[C@]43O)C2)O[C@@H](C)[C@@H]1O` [OLEANDRIN], the viability at 10 µM with HT-29 [1] came to 20%; in test [4] it was 2%; with HCT-116 [9], 3%. Besides, the Activity in test [2] worked out at 0.38; in test [11] it was 0.42; with HCT-116 [6], 0.3; in the test on HT-29 [7] it was 0.31. The IC50 is 440 nM in the test with HT-29 [3], 90 nM in test [5] and 80 nM in the test with HCT-116 [8]. Moreover, the inhibition result in the test on MCF7, in the test with HeLa and in the test on HT-29 [12] was “inactive” each time.

For `C[C@@H]1O[C@@H](O[C@H]2C[C@@H](O)[C@]3(CO)[C@H]4[C@H](O)C[C@]5(C)[C@@H](C6=CC(=O)OC6)CC[C@]5(O)[C@@H]4CC[C@]3(O)C2)[C@H](O)[C@H](O)[C@H]1O` [OUABAIN], the viability at 10 µM amounted to 22% in the test with HT-29 [1], 3% in test [4] and 4% with HCT-116 [9].

For the molecule `CO[C@H]1[C@H](O)[C@H](O[C@H]2CC[C@@]3(C=O)[C@H](CC[C@@H]4[C@@H]3CC[C@]3(C)[C@@H](C5=CC(=O)OC5)CC[C@]43O)C2)O[C@@H](C)[C@@H]1O` [PERUVOSIDE], the viability at 10 µM in the test on HT-29 [1] amounted to 24%; in test [4], 2%; in the test on HCT-116 [9], 3%.

With `C[C@@H]1O[C@@H](O[C@@H]2C=C3CC[C@@H]4[C@H](CC[C@]5(C)[C@@H](c6ccc(=O)oc6)CC[C@]45O)[C@@]3(C)CC2)[C@H](O)[C@H](O)[C@H]1O` [PROSCILLARIDIN], the viability at 10 µM was 18% in the test with HT-29 [1], 3% in test [4] and 1% with HCT-116 [9]. Besides, the Activity came to 0.21 in test [2], 0.054 in test [11], 0.22 in the test on HCT-116 [6] and 0.39 in the test on HT-29 [7]. The concentration for half-maximal inhibition (IC50) in the test on HT-29 [3] was 550 nM; in [5], below 300 nM; in the test on HCT-116 [8], 60 nM.

As to `C[C@]12CC[C@H](O)C[C@H]1CC[C@@H]1[C@@H]2[C@H](O)C[C@]2(C)[C@@H](C3=CC(=O)OC3)CC[C@]12O` [SARMENTOGENIN], the viability at 10 µM with HT-29 [1] stood at 63%; in [4], 4%; in the test on HCT-116 [9], 26%.

Turning to `C[C@]12CC[C@H]3[C@@H](CC[C@]4(O)C[C@@H](O)CC[C@]34C=O)[C@@]1(O)CC[C@@H]2C1=CC(=O)OC1` [STROPHANTHIDIN], the viability at 10 µM was 58% with HT-29 [1], 3% in test [4] and 21% with HCT-116 [9].
